The record followed here is ChEMBL document CHEMBL2062426 (J Med Chem, 2012).

The target of series [1] is Matrix metalloproteinase-9 (Homo sapiens, UniProt P14780). Briefly: Inhibition of MMP9 using (7-methoxycoumarin-4-yl)acetyl-Pro-Leu-Gly-Leu-(3-(2,4-dinitrophenyl)-L-2,3-diaminopropionyl)Ala-Arg-NH2 as substrate incubated for 30 mins prior to substrate addition measured for 10 mins by fluorometry. In a few lines: (§1)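 Activated MMP-8 or MMP-9 (2 nM) was preincubated with inhibitor (10 pM–1 mM) in 50 mM Tris-HCl pH 7.5 with 0.2 M NaCl, 5 mM CaCl2, 20 μM ZnSO4 and 0.05% Brij 35 at 37 °C for 30 min. Fluorogenic substrate (10 μL of 50 μM into 90 μL) was then added. Rates from the first 10 min were plotted against inhibitor concentration, and values are the mean of three experiments.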

The target in series [2] is 72 kDa type IV collagenase (Homo sapiens, UniProt P08253). Briefly: Inhibition of MMP2 using (7-methoxycoumarin-4-yl)acetyl-Pro-Leu-Gly-Leu-(3-(2,4-dinitrophenyl)-L-2,3-diaminopropionyl)Ala-Arg-NH2 as substrate incubated for 30 mins prior to substrate addition measured for 10 mins by fluorometry.
The target of the next series is Collagenase 3 (Homo sapiens, UniProt P45452). As to the kind of experiment: Inhibition of MMP13 using (7-methoxycoumarin-4-yl)acetyl-Pro-Leu-Gly-Leu-(3-(2,4-dinitrophenyl)-L-2,3-diaminopropionyl)Ala-Arg-NH2 as substrate incubated for 30 mins prior to substrate addition measured for 10 mins by fluorometry.
The target in another series is Neutrophil collagenase (Homo sapiens, UniProt P22894). Briefly: Inhibition of MMP8 using (7-methoxycoumarin-4-yl)acetyl-Pro-Leu-Gly-Leu-(3-(2,4-dinitrophenyl)-L-2,3-diaminopropionyl)Ala-Arg-NH2 as substrate incubated for 30 mins prior to substrate addition measured for 10 mins by fluorometry. A digest of the protocol:
as §1

In series [3] the test system is Kidney. As to the kind of experiment: Half life in C57/Bl6 mouse kidney at 250 kBq/g bodyweight, iv administered as bolus dose by PET scanning. Type of series: ADME, organism-based. The note with it: in vivo. A digest of the protocol: (§2)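 Adult C57/Bl6 mice given the 18F tracer by intravenous injection. List-mode PET data acquired for 120 min on a high-resolution small-animal scanner and reconstructed into dynamic frames iteratively. Organ volumes of interest were drawn on co-registered CT. Uptake is counts per mL in the VOI divided by total counts in the mouse ×100 (% ID/mL).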

For series [4], the system named is Kidney. Briefly: Tmax in C57/Bl6 mouse kidney at 250 kBq/g bodyweight, iv administered as bolus dose by PET scanning. It counts as ADME, organism-based. The note with it: in vivo. In a few lines: as §2
Series [5] relates to Liver. As to the kind of experiment: Half life in C57/Bl6 mouse liver at 250 kBq/g bodyweight, iv administered as bolus dose by PET scanning. It counts as ADME, organism-based. The following applies: in vivo. A digest of the protocol:
as §2

In series [6] the test system is Liver. Briefly: Tmax in C57/Bl6 mouse liver at 250 kBq/g bodyweight, iv administered as bolus dose by PET scanning. The following applies: in vivo. It counts as ADME, organism-based. In a few lines: as §2

Chain of Matrix metalloproteinase-9 (P14780 whole entry): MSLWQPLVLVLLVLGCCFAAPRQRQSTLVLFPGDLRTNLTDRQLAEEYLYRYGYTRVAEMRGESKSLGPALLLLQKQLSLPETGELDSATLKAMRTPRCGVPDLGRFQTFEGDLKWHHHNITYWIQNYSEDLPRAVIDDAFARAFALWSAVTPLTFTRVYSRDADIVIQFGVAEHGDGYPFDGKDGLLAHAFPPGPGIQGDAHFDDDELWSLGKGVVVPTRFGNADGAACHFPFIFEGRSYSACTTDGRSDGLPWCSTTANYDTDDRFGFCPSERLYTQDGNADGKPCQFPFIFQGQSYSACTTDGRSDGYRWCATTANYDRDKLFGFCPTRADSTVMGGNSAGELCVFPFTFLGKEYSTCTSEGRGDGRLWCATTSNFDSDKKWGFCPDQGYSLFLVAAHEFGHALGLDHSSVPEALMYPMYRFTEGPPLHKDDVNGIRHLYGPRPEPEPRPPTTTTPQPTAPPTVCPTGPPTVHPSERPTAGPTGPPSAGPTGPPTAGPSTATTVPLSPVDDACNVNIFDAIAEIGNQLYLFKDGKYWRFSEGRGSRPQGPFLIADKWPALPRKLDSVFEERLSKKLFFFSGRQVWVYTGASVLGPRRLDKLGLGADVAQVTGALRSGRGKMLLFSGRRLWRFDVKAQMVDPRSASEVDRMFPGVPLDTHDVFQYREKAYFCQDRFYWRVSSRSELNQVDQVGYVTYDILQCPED
Chain of Neutrophil collagenase (P22894 whole entry): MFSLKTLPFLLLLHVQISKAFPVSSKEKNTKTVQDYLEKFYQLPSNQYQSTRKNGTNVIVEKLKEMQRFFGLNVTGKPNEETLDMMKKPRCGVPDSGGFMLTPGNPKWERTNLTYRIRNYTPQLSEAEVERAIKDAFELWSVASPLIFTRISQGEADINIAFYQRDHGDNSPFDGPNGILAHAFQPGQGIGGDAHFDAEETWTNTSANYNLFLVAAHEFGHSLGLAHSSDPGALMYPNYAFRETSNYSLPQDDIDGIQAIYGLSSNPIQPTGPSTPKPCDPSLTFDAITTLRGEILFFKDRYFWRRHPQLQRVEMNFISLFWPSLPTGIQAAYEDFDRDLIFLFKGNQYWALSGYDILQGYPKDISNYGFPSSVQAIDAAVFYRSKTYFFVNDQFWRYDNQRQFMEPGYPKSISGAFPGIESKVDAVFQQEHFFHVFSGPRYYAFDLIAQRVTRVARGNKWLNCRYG
Chain of 72 kDa type IV collagenase (P08253 whole entry): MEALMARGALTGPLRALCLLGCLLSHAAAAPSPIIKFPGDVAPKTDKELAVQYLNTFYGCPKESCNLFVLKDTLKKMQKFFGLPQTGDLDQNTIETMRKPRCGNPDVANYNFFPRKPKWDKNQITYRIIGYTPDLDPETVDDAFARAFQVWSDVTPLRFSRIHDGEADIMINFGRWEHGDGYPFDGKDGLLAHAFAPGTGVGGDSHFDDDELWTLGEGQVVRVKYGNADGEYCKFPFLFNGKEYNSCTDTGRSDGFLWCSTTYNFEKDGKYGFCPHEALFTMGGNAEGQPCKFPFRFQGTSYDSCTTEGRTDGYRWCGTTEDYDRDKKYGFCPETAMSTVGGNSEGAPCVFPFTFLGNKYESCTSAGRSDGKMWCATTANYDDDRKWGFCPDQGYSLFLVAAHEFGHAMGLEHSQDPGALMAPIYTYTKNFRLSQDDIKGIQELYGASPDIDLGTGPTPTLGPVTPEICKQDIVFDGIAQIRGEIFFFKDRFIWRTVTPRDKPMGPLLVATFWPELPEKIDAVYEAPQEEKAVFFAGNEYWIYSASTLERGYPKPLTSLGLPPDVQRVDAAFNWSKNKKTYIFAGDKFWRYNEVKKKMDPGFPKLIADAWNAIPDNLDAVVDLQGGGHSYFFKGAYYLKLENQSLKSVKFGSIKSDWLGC

With `COc1ccc(S(=O)(=O)N(Cc2ccc(OCCOCCOCCOCCOCc3cn(CCOCCOCCOCCF)nn3)cc2)[C@@H](C(=O)NO)C(C)C)cc1`, the IC50 in series [1] was 5 nM; in series [2] it was 4 nM; at Collagenase 3, 4 nM; against Neutrophil collagenase, 5 nM.

Turning to `COc1ccc(S(=O)(=O)N(Cc2ccc(OCCOCCOCCOCCOCc3cn(CCF)nn3)cc2)[C@@H](C(=O)NO)C(C)C)cc1`, the IC50 is 0.6 nM in series [1], 2 nM in series [2], 6 nM against Collagenase 3 and 0.2 nM at Neutrophil collagenase.

Turning to `C#CCOCCOCCOCCOCCOc1ccc(CN([C@@H](C(=O)NO)C(C)C)S(=O)(=O)c2ccc(OC)cc2)cc1`, the IC50 in series [1] is 0.37 nM; in series [2] it was 0.35 nM; on Collagenase 3, 0.09 nM; against Neutrophil collagenase, 0.11 nM.

Regarding `COc1ccc(S(=O)(=O)N(Cc2ccc(OCCOCCOCCOCCOCc3cn([C@@H]4O[C@H](CO)[C@@H](O)[C@H](O)[C@H]4F)nn3)cc2)[C@@H](C(=O)NO)C(C)C)cc1`, the IC50 in series [1] came out at 43 nM; in series [2], 30 nM; at Collagenase 3 it was 18 nM; on Neutrophil collagenase it was 58 nM.

For the compound `COc1ccc(S(=O)(=O)N(Cc2ccc(OCCOCCOCCOCCn3cc(COCCOCCOCCOCCOCCF)nn3)cc2)[C@@H](C(=O)NO)C(C)C)cc1`, the IC50 was 3 nM in series [1], 4 nM in series [2], 1 nM against Collagenase 3 and 3 nM on Neutrophil collagenase.

For `C#CCN([C@@H](C(=O)NO)C(C)C)S(=O)(=O)c1ccc(OC)cc1`, the IC50 in series [1] amounted to 2 nM; in series [2], 5 nM; at Collagenase 3 it was 10 nM; against Neutrophil collagenase, 14 nM.

For the compound `COc1ccc(S(=O)(=O)N(Cc2cn(CCOS(=O)(=O)c3ccc(C)cc3)nn2)[C@@H](C(=O)NO)C(C)C)cc1`, the IC50 in series [1] was found to be 7 nM; in series [2], 107 nM; against Collagenase 3 it was 5 nM; against Neutrophil collagenase it was 8 nM.

`COc1ccc(S(=O)(=O)N(Cc2cn(CCF)nn2)[C@@H](C(=O)NO)C(C)C)cc1`: the IC50 in series [1] was 0.03 nM; in series [2], 0.13 nM; at Collagenase 3, 0.006 nM; against Neutrophil collagenase, 0.02 nM.

Consider `COc1ccc(S(=O)(=O)N(Cc2cn(CCOCCOCCOCCOS(=O)(=O)c3ccc(C)cc3)nn2)[C@@H](C(=O)NO)C(C)C)cc1`, for which the concentration for half-maximal inhibition (IC50) in series [1] was 0.06 nM; in series [2], 0.07 nM; against Collagenase 3, 0.02 nM; at Neutrophil collagenase, 0.03 nM.

With `COc1ccc(S(=O)(=O)N(Cc2cn(CCOCCOCCOCCF)nn2)[C@@H](C(=O)NO)C(C)C)cc1`, the IC50 in series [1] came to 0.05 nM; in series [2] it was 0.1 nM; against Collagenase 3 it was 0.04 nM; against Neutrophil collagenase, 0.04 nM.

Turning to `COc1ccc(S(=O)(=O)N(Cc2cn(CCOCCOCCOCCN=[N+]=[N-])nn2)[C@@H](C(=O)NO)C(C)C)cc1`, the IC50 was 0.9 nM in series [1], 1.2 nM in series [2], 6 nM on Collagenase 3 and 9 nM against Neutrophil collagenase.

As for `COc1ccc(S(=O)(=O)N(Cc2cn(CCOCCOCCOCCOc3cccnc3F)nn2)[C@@H](C(=O)NO)C(C)C)cc1`, the IC50 in series [1] came to 4 nM; in series [2], 3 nM; against Collagenase 3 it was 1 nM; at Neutrophil collagenase it was 5 nM.

`COc1ccc(S(=O)(=O)N(Cc2cn([C@@H]3O[C@H](CO)[C@@H](O)[C@H](O)[C@H]3F)nn2)[C@@H](C(=O)NO)C(C)C)cc1`: the IC50 in series [1] was 0.6 nM; in series [2] it was 0.2 nM; at Collagenase 3 it was 0.5 nM; at Neutrophil collagenase it was 0.5 nM.

On to `COc1ccc(S(=O)(=O)N(Cc2cn(CCOCCOCCOCCn3cc(CN([C@@H](C(=O)NO)C(C)C)S(=O)(=O)c4ccc(OC)cc4)nn3)nn2)[C@@H](C(=O)NO)C(C)C)cc1`, for which the 50% inhibitory concentration (IC50) (in series [1]; in series [2]; against Collagenase 3; at Neutrophil collagenase) was more than 100000 nM throughout.

For the compound `CC(C)[C@H](C(=O)NO)N(Cc1ccccc1)S(=O)(=O)c1ccc(OCC[18F])cc1`, the figures for the t1/2 in the series with Kidney [3] and in the series with Liver [5] were 3 min and 7 min, respectively. Moreover, the Tmax in the series on Kidney [4] came to 1.5 min; in the series on Liver [6] it was 2.5 min.
